Assay: Toxicity liver stage against HepG2, at 10uM
Type: cell-based
Parameters: test concentration 10 uM, cell line HepG2-A16-CD81EGFP
Details: human, HepG2-A16-CD81EGFP cells; read-out: INHIBITION
Procedure, shortened: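 Uninfected HepG2-A16-CD81EGFP cells, 3 × 10^3 per well, 1536-well, plated on prespotted compound at 10 μM final, parasite-free screening media added to match infected plates; puromycin 10 μM positive, DMSO 0.5% negative; run in parallel with 48 h PbLuc assay at 37 °C, 5% CO2; viability by CellTiter-Glo luminescence, normalized to controls.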

SMILES | cytotoxicity at 10 µM [%]
Cc1cccc(SC2CCN(Cc3nc(CC4CC4)no3)CC2)c1 | -6.51
CC(=O)N1N=C(COc2ccc(C)cc2)OC1c1ccc(N(C)C)cc1 (stereo unspecified) | -3.33
COC1CN(C(=O)CC2CCCC2)CCC(=O)N(C)c2ccccc21 (stereo unspecified) | -32.8
CC(=O)c1cn(CCC(=O)N[C@@H](CC(C)C)C(=O)O)c2ccccc12 | 2.1
Cn1ccc2ccc(C(=O)NC3CCOC(C)(C)C3)cc21 (stereo unspecified) | 3.13
COC(=O)CC(C1=Cc2ccccc2OC1)c1oc(C)cc(=O)c1O (stereo unspecified) | -8.51
CCS(=O)(=O)c1nnc([C@@H](N)Cc2ccccc2)o1 | 6.99
CCCSc1nn(CCCN(C)C)c2nc3sc(C)c(CC)c3c(=O)n12 | -3.63
CN1CCN(C(=O)c2cc3sccc3n2Cc2ccccc2Cl)CC1 | 2.3
Cc1ccsc1C1CC(=O)Nc2c1cnn2C(C)C (stereo unspecified) | -7.7
COCCSc1ccc(-n2cccn2)nn1 | -24.6
COCCN(Cc1ccoc1)C(=O)c1ccccn1 | 9.24
COc1ccccc1C1CC(=O)Nc2c1c(=O)[nH]n2C1CCCC1 (stereo unspecified) | -3.85
COc1ccc(Br)c(C(=O)NCC2CCN(C(=O)c3ccoc3)CC2)c1 | -21.7
CC(=O)N1[C@@H](C(=O)NCC2CC2)C[C@@H]2CN(Cc3ccco3)C[C@@H]21 | 4.22
CCn1cc(-c2cc(C(F)(F)F)nn2CCC#N)cn1 | 3.93
CCCc1nc(N2CCCCC2)c2c(n1)c(C)nn2CC | 7.46
CCn1cncc1CN1CCc2nc3sccc3c(=O)n2CC1 | -2.55
CCc1ncc(CN2C[C@@H]3C[C@@H](O)CN3C[C@@H]2Cc2ccccc2)cn1 | -5.02

SMILES | cytotoxicity at 10 µM [%]
CCS(=O)(=O)N1C[C@@H](O)[C@H](N(C)Cc2ccc(F)cc2)C1 | 4.54
CC(=O)N1CCC(c2cccc(NC3CCOCC3)n2)CC1 | 13.3
COc1ccc(C2CNCCN2C(=O)c2cccc3ncccc23)cc1 (stereo unspecified) | -8.73
Cc1nc(C2CCCN(C(C)C)C2)sc1Br (stereo unspecified) | -4.52
c1ccc(CCN2CCCC2c2ccnc(Nc3ncccn3)n2)cc1 (stereo unspecified) | 2.14
CNc1cc(C)nc(C2CN(Cc3ccc(C)nc3)CCO2)c1 (stereo unspecified) | -2.29
O=C(Nc1ccccc1)N1CCn2c(nnc2C2CCNCC2)C1 | -3.84
CC(C)NC(=O)N1CCC2(CC1)CN(C(=O)NC(C)C)CCO2 | 11.8
O=C(NCC(O)CO)Nc1cc(Br)ccc1F (stereo unspecified) | 1.69
COc1ccc(CNCCc2cccc(C(N)=O)c2)cc1C | -6.81
O=C(COc1ccccc1)NS(=O)(=O)Cc1ccccc1 | -12.3
COC(=O)c1cc(NCc2cscn2)ccc1C | 5.17
CS(=O)(=O)c1cccc(Cl)c1C(=O)NCCN1C(=O)CCC1=O | -1.19
CS(=O)(=O)CCCC(=O)Nc1cc(-c2cccc(F)c2F)n[nH]1 | 4.77
CC(C)OC(=O)CC(NC(=O)CCn1cccn1)c1ccccc1 (stereo unspecified) | -12.2
Cc1noc(C)c1CNC(=O)NCCC(=O)N1CCCc2ccccc21 | -0.353
CC(C)(C)C(=O)N1CCC(COCc2ccccc2)C1 (stereo unspecified) | 12.8
CC(C)c1nc(NC(=O)CCCn2cccc2)n(C)n1 | -7.71
Cc1ccc(N(CC(=O)N2CCCCC2)C(=O)C2COCCO2)cc1 (stereo unspecified) | 13.6

SMILES | cytotoxicity at 10 µM [%]
CC(=O)N(C)C1CCN(C(=O)NCC(C)Cc2cccs2)CC1 (stereo unspecified) | -1.99
Cc1ccccc1C(=O)NC1CCN(c2cnn(C)c2)C1=O (stereo unspecified) | 4.19
NS(=O)(=O)CCCNC(=O)C1(c2cccc(Cl)c2)CC1 | -4.02
O=C(NCCNc1ncccn1)c1scnc1Cl | -3.11
CC(C#N)(NC(=O)COc1ccccc1Br)C1CC1 (stereo unspecified) | 7.45
CC1c2cccn2CCN1S(=O)(=O)N1CCCCCC1 (stereo unspecified) | -2.3
COc1ccc(CNC(C)c2cn[nH]c2C)cc1 (stereo unspecified) | 6.1
COc1ccc(CN2CCN(c3ncc(Cl)cn3)CC2)cc1 | -4.86
COCCCS(=O)(=O)N1CCN(C(=O)CO)CC1 | -0.995
CCc1ccc(Cn2nccc2NC(=O)C2CCS(=O)(=O)C2)cc1 (stereo unspecified) | -1.32
Nc1cc2c(nn1)CCN(C(=O)c1csc(-c3ccco3)n1)C2 | -2.79
Cc1cnn(CCNCc2csc(C)n2)c1 | 5.79
CC(C)c1noc(CCC(=O)NC(C)c2nnc3n2CCCCC3)n1 (stereo unspecified) | -4.35
Cc1cc(CNC(=O)NC(C)c2ccncc2)no1 (stereo unspecified) | -13.5
Cc1c(C(=O)NC(C)C(C)C)nnn1-c1cccc2c1CCN(C)C2 (stereo unspecified) | -9.03
CCN1CC(C(=O)NCc2ccc3c(c2)nc(C)n3C)CCC1=O (stereo unspecified) | -6.9
CC(C)(CN1CCOCC1)CN1CCC(Cc2cccc(CO)c2)C1 (stereo unspecified) | -7.73
CN(Cc1ccoc1)C(=O)C1(Oc2ccc(Cl)cc2)CCNCC1 | 5.73
